# Measured values of several laboratories.
# Compare with care: the assays were run in different laboratories.
# Action: inhibitor
# CDK2: Cyclin-dependent kinase 2 (CDK2, Homo sapiens, UniProt P24941)
# PARP2: Poly [ADP-ribose] polymerase 2 (PARP2, Homo sapiens, UniProt Q9UGN5)
Structure (SMILES),target,test,IC50 [nM]
NC(=O)c1cccnc1,"Nicotinamide N-methyltransferase (NNMT, Homo sapiens, UniProt P40261)",enzyme activity in cells,> 31600
Cc1n[nH]c2ccc3nc(-c4ccc(C(=O)NCCN5CCCC5)cc4)c4c(c3c12)CCCC4,CDK2,enzyme activity,310
COc1ccc2c(=O)[nH]c3c(nnn3Cc3ccc(C)cc3)c2c1,PARP2,"enzyme activity, fluorescence",> 10000
Cc1n[nH]c2ccc3nc(-c4ccc(C(=O)NCCN(C)C)cc4F)c4c(c3c12)CCCC4,CDK2,enzyme activity,80
NC/C(=C\F)COc1cccc(Cn2c(=S)[nH]c(=O)c3[nH]cnc32)c1,"Sodium channel protein type 5 subunit alpha (SCN5A, Homo sapiens, UniProt Q14524)",ion current,> 100000
CCCCCn1nnc2c3ccc(F)cc3c(=O)[nH]c21,PARP2,enzyme activity,> 10000
Cc1n[nH]c2ccc3nc(-c4ccc(C(=O)NCCN(C)C)cc4)c4c(c3c12)CCC(C)(C)C4,CDK2,enzyme activity,> 1000
CC(=O)N1C(=O)NC(C)=C(C(=O)OCc2ccccc2)C1c1cccc([N+](=O)[O-])c1 (racemic),"Voltage-dependent L-type calcium channel subunit alpha-1C (Cacna1c, Rattus norvegicus, UniProt P22002)","ion current, patch clamp",2600
Cc1cccc(Cn2nnc3c4ccc(F)cc4c(=O)[nH]c32)c1,PARP2,enzyme activity,> 10000
CN(C)CCNC(=O)c1ccc(-c2nc3ccc4[nH]ncc4c3c3c2CCCCC3)cn1,CDK2,enzyme activity,210
CCc1ccc(Cn2nnc3c4ccc(F)cc4c(=O)[nH]c32)cc1,PARP2,"enzyme activity, fluorescence",> 10000
Cn1cc(C2=C(c3cn(CCCSC(=N)N)c4ccccc34)C(=O)NC2=O)c2ccccc21,"Serine/threonine-protein kinase VRK1 (VRK1, Homo sapiens, UniProt Q99986)",enzyme activity,644
